Measurements reported in ChEMBL document CHEMBL1148855, “Synthesis and antibacterial activity of 4,5,6,7-tetrahydro-thieno[3,2-c]pyridine quinolones” (2007).
Values after ≈ are worked out from the molar mass of the structure shown.

Key:
Assay type in all cases: functional
[1] = tested on: Escherichia coli; assay: Antibacterial activity against Escherichia coli ATCC 25922 by micro-broth dilution method
Procedure, shortened: (§1)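 MIC taken as the lowest concentration giving 90% inhibition of bacterial growth. Determined by microbroth dilution following National Committee (NCCLS) guidance, with each value determined in triplicate.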

[2] = tested on: Streptococcus pneumoniae; assay: Antibacterial activity against penicillin-resistant Streptococcus pneumoniae ATCC 700904 by micro-broth dilution method
Procedure, shortened: (§2)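 Microbroth dilution run per National Committee guidelines; MIC taken as the concentration giving 90% inhibition of bacterial growth. Tested within a broader panel of susceptible and resistant Gram-positive strains. Reported values come from triplicate determinations.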

[3] = tested on: Staphylococcus epidermidis; assay: Antibacterial activity against Staphylococcus epidermidis ATCC 12228 by micro-broth dilution method; procedure, shortened: as §1
[4] = tested on: Enterococcus faecalis; assay: Antibacterial activity against Enterococcus faecalis ATCC 14506 by microbroth dilution method; procedure, shortened: as §1
[5] = tested on: Bacillus subtilis; assay: Antibacterial activity against Bacillus subtilis ATCC 6633 by micro-broth dilution method; procedure, shortened: as §1
[6] = tested on: Staphylococcus aureus; assay: Antibacterial activity against linezolid-resistant Staphylococcus aureus NRS 119 by microbroth dilution method; procedure, shortened: as §2
[7] = tested on: Staphylococcus aureus; assay: Antibacterial activity against Staphylococcus aureus ATCC 33592 by micro-broth dilution method; procedure, shortened: as §1
[8] = tested on: Enterococcus faecalis; assay: Antibacterial activity against vancomycin-resistant Enterococcus faecalis ATCC 700802 by micro-broth dilution method; procedure, shortened: as §2
[9] = tested on: Staphylococcus aureus; assay: Antibacterial activity against Staphylococcus aureus ATCC 25923 by micro-broth dilution method; procedure, shortened: as §1
[10] = tested on: Enterococcus faecium; assay: Antibacterial activity against vancomycin-resistant Enterococcus faecium ATCC 700221 by microbroth dilution method; procedure, shortened: as §2
[11] = tested on: Staphylococcus aureus; assay: Antibacterial activity against Staphylococcus aureus ATCC 29213 by micro-broth dilution method; procedure, shortened: as §1
[12] = tested on: Staphylococcus aureus; assay: Antibacterial activity against methicillin-resistant Staphylococcus aureus ATCC 700699 by micro-broth dilution method; procedure, shortened: as §2
[13] = tested on: Enterococcus faecalis; assay: Antibacterial activity against Enterococcus faecalis ATCC 29212 by micro-broth dilution method; procedure, shortened: as §1
[14] = tested on: Pseudomonas aeruginosa; assay: Antibacterial activity against Pseudomonas aeruginosa ATCC 27853 by micro-broth dilution method; procedure, shortened: as §1
[15] = tested on: Staphylococcus aureus; assay: Antibacterial activity against Staphylococcus aureus ATCC 33591 by micro-broth dilution method; procedure, shortened: as §1
[16] = tested on: Klebsiella pneumoniae; assay: Antibacterial activity against Klebsiella pneumoniae ATCC 10031 by micro-broth dilution method; procedure, shortened: as §1

| Structure (SMILES) | MIC [1] [µg/mL] | MIC [2] [µg/mL] | MIC [3] [µg/mL] | MIC [4] [µg/mL] | MIC [5] [µg/mL] | MIC [6] [µg/mL] | MIC [7] [µg/mL] | MIC [8] [µg/mL] | MIC [9] [µg/mL] | MIC [10] [µg/mL] | MIC [11] [µg/mL] | MIC [12] [µg/mL] | MIC [13] [µg/mL] | MIC [14] [µg/mL] | MIC [15] [µg/mL] | MIC [16] [µg/mL] |
| --- | --- | --- | --- | --- | --- | --- | --- | --- | --- | --- | --- | --- | --- | --- | --- | --- |
| COc1c(N2CCc3sc(Br)cc3C2)c(F)cc2c(=O)c(C(=O)O)cn(C3CC3)c12 | 2 (≈ 4.05 µM) | 8 (≈ 16.2 µM) | ≤ 0.12 | > 16 | ≤ 0.12 | > 16 | 2 (≈ 4.05 µM) | > 16 | 2 (≈ 4.05 µM) | > 16 | 4 (≈ 8.11 µM) | > 16 | 0.5 (≈ 1.01 µM) | > 16 | 1 (≈ 2.03 µM) | 4 (≈ 8.11 µM) |
| COc1c(N2CCc3sc(C=O)cc3C2)c(F)cc2c(=O)c(C(=O)O)cn(C3CC3)c12 | 0.25 (≈ 0.565 µM) | ≤ 0.12 | ≤ 0.12 | 2 (≈ 4.52 µM) | ≤ 0.12 | ≤ 0.12 | ≤ 0.25 | 0.25 (≈ 0.565 µM) | ≤ 0.125 | > 16 | ≤ 0.125 | 0.5 (≈ 1.13 µM) | ≤ 0.12 | 8 (≈ 18.1 µM) | ≤ 0.12 | ≤ 0.12 |
| COc1c(N2CCc3sc(CO)cc3C2)c(F)cc2c(=O)c(C(=O)O)cn(C3CC3)c12 | 0.25 (≈ 0.562 µM) | ≤ 0.12 | > 16 |  | ≤ 0.12 | 0.5 (≈ 1.12 µM) |  | 0.25 (≈ 0.562 µM) | 2 (≈ 4.5 µM) |  | 2 (≈ 4.5 µM) | 2 (≈ 4.5 µM) | 0.5 (≈ 1.12 µM) | 16 (≈ 36 µM) | 2 (≈ 4.5 µM) | ≤ 0.12 |
| COc1c(N2CCc3sccc3C2)c(F)cc2c(=O)c(C(=O)O)cn(C3CC3)c12 | ≤ 0.12 | ≤ 0.125 | > 16 | 0.25 (≈ 0.603 µM) | ≤ 0.12 | > 16 | 0.25 (≈ 0.603 µM) | ≤ 0.125 | ≤ 0.125 | 16 (≈ 38.6 µM) | ≤ 0.125 | 2 (≈ 4.83 µM) | 2 (≈ 4.83 µM) | > 16 | ≤ 0.12 | 0.25 (≈ 0.603 µM) |
| COc1c(N2CCc3sc(C(=O)O)cc3C2)c(F)cc2c(=O)c(C(=O)O)cn(C3CC3)c12 | 8 (≈ 17.4 µM) | 1 (≈ 2.18 µM) | 1 (≈ 2.18 µM) | > 16 | 0.5 (≈ 1.09 µM) | > 16 | 0.5 (≈ 1.09 µM) | 16 (≈ 34.9 µM) | 2 (≈ 4.36 µM) | > 16 | 2 (≈ 4.36 µM) | > 16 | 8 (≈ 17.4 µM) | > 16 | 2 (≈ 4.36 µM) | 2 (≈ 4.36 µM) |
| COc1c(N2CCc3sccc3C2)c(F)c([N+](=O)[O-])c2c(=O)c(C(=O)O)cn(C3CC3)c12 | 16 (≈ 34.8 µM) |  | 2 (≈ 4.35 µM) |  | 0.25 (≈ 0.544 µM) |  |  |  |  |  |  |  |  | > 16 | 8 (≈ 17.4 µM) |  |
| O=C(O)c1cn(C2CC2)c2cc(N3CCc4sccc4C3)c(F)cc2c1=O | 0.25 (≈ 0.65 µM) | 0.25 (≈ 0.65 µM) | 8 (≈ 20.8 µM) | 16 (≈ 41.6 µM) | ≤ 0.12 | > 16 | 1 (≈ 2.6 µM) | 4 (≈ 10.4 µM) | 1 (≈ 2.6 µM) | > 16 | 4 (≈ 10.4 µM) | > 16 |  | > 16 | 4 (≈ 10.4 µM) | ≤ 0.12 |
| Nc1c(F)c(N2CCc3sccc3C2)c(F)c2c1c(=O)c(C(=O)O)cn2C1CC1 | 0.25 (≈ 0.599 µM) | 2 (≈ 4.79 µM) | 16 (≈ 38.3 µM) | > 16 | ≤ 0.12 | > 16 | 4 (≈ 9.58 µM) | 16 (≈ 38.3 µM) | 4 (≈ 9.58 µM) | > 16 | 8 (≈ 19.2 µM) | > 16 | > 16 | > 16 | 4 (≈ 9.58 µM) | 4 (≈ 9.58 µM) |
| CC(=O)Nc1c(F)c(N2CCc3sccc3C2)c(F)c2c1c(=O)c(C(=O)O)cn2C1CC1 | > 16 |  | > 16 |  | 1 (≈ 2.18 µM) |  |  |  |  |  |  |  | > 16 | > 16 | > 16 | > 16 |
| Nc1c(F)c(N2CCc3sc(Br)cc3C2)c(F)c2c1c(=O)c(C(=O)O)cn2C1CC1 | > 16 |  | > 16 |  | > 16 |  |  |  |  |  |  |  | > 16 | > 16 |  | > 16 |
| COc1c(N2CCc3sc([N+](=O)[O-])cc3C2)c(F)cc2c(=O)c(C(=O)O)cn(C3CC3)c12 | 0.5 (≈ 1.09 µM) | 0.5 (≈ 1.09 µM) | 4 (≈ 8.71 µM) | > 16 | ≤ 0.12 | > 16 | 8 (≈ 17.4 µM) | 16 (≈ 34.8 µM) | 4 (≈ 8.71 µM) | > 16 | 4 (≈ 8.71 µM) | 16 (≈ 34.8 µM) | ≤ 0.12 | 1 (≈ 2.18 µM) | ≤ 0.12 | 0.25 (≈ 0.544 µM) |
| O=C(O)c1cn(C2CC2)c2c(F)c(N3CCc4sccc4C3)c(F)c(F)c2c1=O | 0.5 (≈ 1.19 µM) | 2 (≈ 4.76 µM) | 2 (≈ 4.76 µM) | > 16 | 0.25 (≈ 0.595 µM) | > 16 | 2 (≈ 4.76 µM) | 16 (≈ 38.1 µM) | 2 (≈ 4.76 µM) | > 16 | 4 (≈ 9.51 µM) | > 16 | > 16 | > 16 | 4 (≈ 9.51 µM) | 8 (≈ 19 µM) |
| COc1c(N2CCc3sc(COC(C)=O)cc3C2)c(F)cc2c(=O)c(C(=O)O)cn(C3CC3)c12 | 0.5 (≈ 1.03 µM) | ≤ 0.12 | ≤ 0.12 |  | ≤ 0.12 | 2 (≈ 4.11 µM) | 2 (≈ 4.11 µM) | 1 (≈ 2.06 µM) | 1 (≈ 2.06 µM) |  | 4 (≈ 8.22 µM) | 4 (≈ 8.22 µM) | 0.5 (≈ 1.03 µM) | > 16 | 0.25 (≈ 0.514 µM) | 2 (≈ 4.11 µM) |
| O=C(O)c1cn(C2CC2)c2cc(N3CCc4sc(Br)cc4C3)c(F)cc2c1=O | 1 (≈ 2.16 µM) | 2 (≈ 4.32 µM) | 0.5 (≈ 1.08 µM) | > 16 | ≤ 0.12 | > 16 | 4 (≈ 8.63 µM) | > 16 | 0.5 (≈ 1.08 µM) |  | 4 (≈ 8.63 µM) | > 16 |  | > 16 | 4 (≈ 8.63 µM) | 2 (≈ 4.32 µM) |
| O=C(O)c1cn(C2CC2)c2cc(N3CCNCC3)c(F)cc2c1=O [CIPROFLOXACIN] | ≤ 0.12 | 0.25 (≈ 0.754 µM) | ≤ 0.12 | 1 (≈ 3.02 µM) | ≤ 0.12 | > 16 | 0.5 (≈ 1.51 µM) | 1 (≈ 3.02 µM) | 0.25 (≈ 0.754 µM) | > 16 | 1 (≈ 3.02 µM) | > 16 | 2 (≈ 6.04 µM) |  | 1 (≈ 3.02 µM) | ≤ 0.12 |
| COc1c(N2CCNC(C)C2)c(F)cc2c(=O)c(C(=O)O)cn(C3CC3)c12 (stereo unspecified) [GATIFLOXACIN] | ≤ 0.12 | ≤ 0.125 | 0.25 (≈ 0.666 µM) | 0.5 (≈ 1.33 µM) | ≤ 0.12 | 4 (≈ 10.7 µM) | 4 (≈ 10.7 µM) | 0.5 (≈ 1.33 µM) | ≤ 0.125 | > 16 | 0.25 (≈ 0.666 µM) | 8 (≈ 21.3 µM) | 0.5 (≈ 1.33 µM) | 1 (≈ 2.66 µM) | 0.5 (≈ 1.33 µM) | ≤ 0.12 |
| C[C@@H]1CN(c2c(F)c(N)c3c(=O)c(C(=O)O)cn(C4CC4)c3c2F)C[C@H](C)N1 [SPARFLOXACIN] |  | ≤ 0.125 | 0.25 (≈ 0.637 µM) | > 16 | ≤ 0.12 | 16 (≈ 40.8 µM) | ≤ 0.25 | 1 (≈ 2.55 µM) | ≤ 0.125 | 16 (≈ 40.8 µM) | ≤ 0.125 | 8 (≈ 20.4 µM) |  | 0.25 (≈ 0.637 µM) | 16 (≈ 40.8 µM) | ≤ 0.12 |
